Experimental data as given in ChEMBL document CHEMBL4270665, “Biodegradable Amphipathic Peptide Hydrogels as Extended-Release System for Opioid Peptides” (J Med Chem, 2018).
Activity calls are given as the source filed them. No cut-off for these calls is given here. Starred links: 1 amine or outer side, 2 acyl side, 3 side chain; linkers in the order of their positions; H or OH if unused. Non-standard residues stand in square brackets, D forms with d. Residues, ends and D or L forms follow the SMILES beside them. X1 = O=C1[C@@H](N[*:1])Cc2ccccc2CN1CCC(=O)[*:2]; Dmt = Cc1cc(O)cc(C)c1C[C@H](N)C(=O)O; β3hF = N[C@H](CC(=O)O)Cc1ccccc1

How the values were obtained:
[1] = Metabolic stability in C57BL/6 mouse hind limb assessed as compound remaining at 150 ul, sc measured after 72 hrs post dose by SPECT/CT analysis; assay type: ADME, organism-based, Hindlimb; details: read-out: Stability
In short: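 Hydrogel degradation was followed after subcutaneous injection in mice by determining the hydrogel volume remaining at the injection site, up to 72 h.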

[2] = Prodrug conversion in human plasma assessed as H-Dmt-DArg-Phe-OH metabolite formation at 9 uM after 30 to 45 mins by LC-MS analysis; assay type: ADME, cell-free
In short: (§1)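 Peptides were incubated in human plasma at 37 °C, and samples were collected at different time points. Half-life was calculated from the degradation profile. Major metabolites were identified by LC−MS analysis of the collected samples.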

[3] = Half life in human plasma at 9 uM at 37 degC by LC-MS analysis; assay type: ADME, cell-free; in short: as §1
[4] = Prodrug conversion in human plasma assessed as H-Dmt-DArg-Phe-Phe-Gln-OH metabolite formation at 9 uM after 30 to 45 mins by LC-MS analysis; assay type: ADME, cell-free
[5] = test system: Mus musculus; experiment: Antinociceptive activity in sc dosed CD1 mouse assessed as increase in tail-flick latency measured up to 72 hrs post dose; assay type: functional, organism-based
In short: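 Radiant heat tail-flick test in mice after subcutaneous injection of 150 μL per mouse. The peptide (0.56 μmol/mouse) was given coformulated with hydrogelator (2% v/w) or conjugated as a biogel (2% v/w). Hydrogelator alone and saline served as controls. Latency was followed as %MPE over time with AUC calculated. Groups were 6−8 mice, reported as mean ± SEM, with two-way ANOVA and Bonferroni post hoc test.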

[6] = Prodrug conversion in human plasma assessed as H-Dmt-DArg-Phe-Phe-Gln-Phe-Gln-OH metabolite formation at 9 uM after 30 to 45 mins by LC-MS analysis; assay type: ADME, cell-free; in short: as §1
[7] = test system: Mus musculus; experiment: Antinociceptive activity in CD1 mouse assessed as increase in tail-flick latency at 4.2 umol/kg, sc measured up to 3 to 4 hrs post dose; assay type: functional, organism-based
In short: (§2)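 Peptide given as a solution, sc, with a saline control group. Radiant-heat tail-flick test read as %MPE over time, with AUC of the time curves calculated. 6−8 mice per group, mean ± SEM. Two-way ANOVA with Bonferroni post hoc test.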

[8] = molecular target: T1, Mu-type opioid receptor (Homo sapiens, UniProt P35372); experiment: Displacement of [3H]DAMGO from human MOR expressed in CHO cell membranes after 60 mins by liquid scintillation counting
[9] = molecular target: T1, Mu-type opioid receptor; experiment: Agonist activity at human MOR expressed in CHO cell membranes after 60 mins by [35S]GTPgammaS binding assay; assay type: functional
In short: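 Membranes from CHO cells stably expressing human MOR; agonist-stimulated [35S]GTPγS binding. Potency given as EC50 and efficacy (full or partial agonism) measured at human MOR.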

[10] = test system: Mus musculus; experiment: Antinociceptive activity in CD1 mouse assessed as increase in tail-flick latency at 0.58 umol/kg, sc co-formulated with H-Phe-Glu-Phe-Gln-Phe-Lys-NH2 measured up to 72 hrs post dose; assay type: functional, organism-based
[11] = test system: Mus musculus; experiment: Antinociceptive activity in sc dosed CD1 mouse assessed as increase in tail-flick latency measured up to 3 hrs post dose; assay type: functional, organism-based
[12] = test system: Mus musculus; experiment: Antinociceptive activity in CD1 mouse assessed as increase in tail-flick latency at 0.56 umol, sc co-formulated with H-Phe-Gln-Phe-Gln-Phe-Lys-NH2 measured up to 72 hrs post dose; assay type: functional, organism-based
In short: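 Mice received peptide (0.56 μmol/mouse) co-formulated with hydrogelator at 2% (v/w), sc in 150 μL per mouse. Controls were hydrogelator alone or saline. Radiant-heat tail-flick test read as %MPE over time, with AUC calculated. 6−8 mice per group, mean ± SEM. Two-way ANOVA with Bonferroni post hoc test.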

[13] = molecular target: T1, Mu-type opioid receptor; experiment: Agonist activity at human MOR expressed in human U2OS cells co-expressing enzyme acceptor-tagged beta-arrestin2 fusion protein assessed as induction of beta-arrestin2 recruitment preincubated for 90 mins measured by PathHunter assay; assay type: functional, cell-based
[14] = test system: Mus musculus; experiment: Antinociceptive activity in CD1 mouse assessed as increase in tail-flick latency at 5.6 umol/kg, sc measured up to 7 hrs post dose; assay type: functional, organism-based
[15] = test system: Mus musculus; experiment: Antinociceptive activity in CD1 mouse assessed as increase in tail-flick latency at 0.30 umol, sc co-formulated with H-Phe-Glu-Phe-Gln-Phe-Lys-NH2 measured up to 72 hrs post dose; assay type: functional, organism-based
[16] = test system: Mus musculus; experiment: Antinociceptive activity in CD1 mouse assessed as increase in tail-flick latency at 1.8 umol/kg, sc measured after 4 hrs post dose; assay type: functional, organism-based
[17] = test system: Mus musculus; experiment: Antinociceptive activity in sc dosed CD1 mouse assessed as increase in tail-flick latency measured up to 24 hrs post dose; assay type: functional, organism-based
[18] = test system: Mus musculus; experiment: Antinociceptive activity in CD1 mouse assessed as increase in tail-flick latency at 14 umol/kg, sc measured up to 96 hrs post dose relative to control; assay type: functional
[19] = test system: Mus musculus; experiment: Antinociceptive activity in CD1 mouse assessed as increase in tail-flick latency at 6.8 umol/kg, sc measured up to 8 hrs post dose; assay type: functional, organism-based; in short: as §2
[20] = test system: Mus musculus; experiment: Antinociceptive activity in CD1 mouse assessed as increase in tail-flick latency at 13 umol/kg, sc measured up to 96 hrs post dose relative to control; assay type: functional
[21] = test system: Mus musculus; experiment: Antinociceptive activity in CD1 mouse assessed as increase in tail-flick latency at 5.8 umol/kg, sc measured after 8 hrs post dose; assay type: functional, organism-based
[22] = test system: Mus musculus; experiment: Antinociceptive activity in CD1 mouse assessed as increase in tail-flick latency at 3.9 umol/kg, sc measured up to 3 to 4 hrs post dose; assay type: functional, organism-based
In short: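 Radiant heat tail-flick test on an analgesiometer after subcutaneous injection of solutions in mice. Doses were 3.0, 3.9, 4.2 or 6.8 μmol/kg, with saline as control. Response was expressed as %MPE over time and AUC was calculated. Groups were 6−8 mice, reported as mean ± SEM, with two-way ANOVA and Bonferroni post hoc test.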

T1 sequence (P35372 whole entry): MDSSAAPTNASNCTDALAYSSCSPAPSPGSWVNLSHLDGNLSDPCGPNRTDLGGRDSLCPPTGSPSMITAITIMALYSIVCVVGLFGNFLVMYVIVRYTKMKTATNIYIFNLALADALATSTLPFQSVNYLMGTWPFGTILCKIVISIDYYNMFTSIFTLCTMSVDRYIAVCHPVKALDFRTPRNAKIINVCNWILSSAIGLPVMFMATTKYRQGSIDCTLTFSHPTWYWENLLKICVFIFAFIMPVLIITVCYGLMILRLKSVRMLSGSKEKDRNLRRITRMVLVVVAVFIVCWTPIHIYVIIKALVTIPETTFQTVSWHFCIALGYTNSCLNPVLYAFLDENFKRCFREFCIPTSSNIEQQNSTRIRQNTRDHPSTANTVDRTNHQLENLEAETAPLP

Molecule: H-FQFQFK-NH2
- remaining at 72 h [1]: 20%

Molecule: Cc1cc(O)cc(C)c1C[C@H](N)C(=O)N[C@H](CCCNC(=N)N)C(=O)N[C@@H](Cc1ccccc1)C(=O)N[C@@H](Cc1ccccc1)C(=O)N[C@@H](CCC(N)=O)C(=O)N[C@@H](Cc1ccccc1)C(=O)N[C@@H](CCC(N)=O)C(=O)N[C@@H](Cc1ccccc1)C(=O)N[C@@H](CCCCN)C(N)=O (H-[Dmt][dR]FFQFQFK-NH2)
- Drug metabolism [2]: Metabolite_Detected
- half-life at 9 µM [3]: 16 min
- Drug metabolism [4]: Metabolite_Detected
- Activity [5]: Active
- Drug metabolism [6]: Metabolite_Detected

Molecule: Cc1cc(O)cc(C)c1C[C@H](N)C(=O)N[C@H](CCCNC(=N)N)C(=O)N[C@@H](Cc1ccccc1)C(=O)N[C@@H](Cc1ccccc1)C(=O)N[C@@H](CCC(N)=O)C(=O)O
- Activity [7]: Active
- Ki [8]: 0.34 nM
- EC50 [9]: 0.28 nM

Molecule: N=C(N)NCCC[C@@H](NC(=O)[C@@H](N)Cc1ccc(O)cc1)C(=O)N[C@@H](Cc1ccccc1)C(=O)N[C@@H](Cc1ccccc1)C(=O)N[C@@H](CCC(N)=O)C(=O)N[C@@H](Cc1ccccc1)C(=O)N[C@@H](CCC(N)=O)C(=O)N[C@@H](Cc1ccccc1)C(=O)N[C@@H](CCCCN)C(N)=O
- half-life at 9 µM [3]: 18 min

Molecule: Cc1cc(O)cc(C)c1C[C@H](N)C(=O)N[C@H](CCCNC(=N)N)C(=O)N[C@@H](Cc1ccccc1)C(=O)N[C@@H](Cc1ccccc1)C(=O)N[C@@H](CCC(N)=O)C(=O)N[C@H](CC(=O)N[C@@H](Cc1ccccc1)C(=O)N[C@@H](CCC(N)=O)C(=O)N[C@@H](Cc1ccccc1)C(=O)N[C@@H](CCCCN)C(N)=O)Cc1ccccc1 (H-[Dmt][dR]FFQ[β3hF]FQFK-NH2)
- Activity [10]: inactive
- Ki [8]: 5 to 141 nM
- half-life at 9 µM [3]: 123 min
- Activity [11]: inactive

Molecule: Cc1cc(O)cc(C)c1C[C@H](N)C(=O)N[C@H](CCCNC(=N)N)C(=O)N[C@@H](Cc1ccccc1)C(=O)N[C@@H](Cc1ccccc1)C(N)=O
- Activity [12]: Active
- Ki [8]: 0.037 nM
- Activity [13]: inactive
- Activity [14]: Active
- EC50 [9]: 0.19 nM

Molecule: H-FEFQFK-NH2
- remaining at 72 h [1]: 20%

Molecule: Cc1cc(O)cc(C)c1C[C@H](N)C(=O)N[C@H](CCCNC(=N)N)C(=O)N[C@H]1Cc2ccccc2CN(CCC(N)=O)C1=O
- Activity [15]: Active
- Activity [13]: inactive
- Activity [16]: Active

Molecule: Cc1cc(O)cc(C)c1C[C@H](N)C(=O)N[C@H](CCCCN)C(=O)N[C@@H](Cc1ccccc1)C(=O)N[C@@H](Cc1ccccc1)C(=O)N[C@@H](CCC(=O)O)C(=O)N[C@@H](Cc1ccccc1)C(=O)N[C@@H](CCC(N)=O)C(=O)N[C@@H](Cc1ccccc1)C(=O)N[C@@H](CCCCN)C(N)=O (H-[Dmt][dK]FFEFQFK-NH2)
- Ki [8]: 5 to 141 nM
- Activity [17]: Active

Molecule: Cc1cc(O)cc(C)c1C[C@H](N)C(=O)N[C@H](CCCCN)C(=O)N[C@@H](Cc1ccccc1)C(=O)N[C@@H](Cc1ccccc1)C(=O)N[C@@H](CCC(N)=O)C(=O)N[C@@H](Cc1ccccc1)C(=O)N[C@@H](CCC(N)=O)C(=O)N[C@@H](Cc1ccccc1)C(=O)N[C@@H](CCCCN)C(N)=O (H-[Dmt][dK]FFQFQFK-NH2)
- Ki [8]: 5 to 141 nM
- Activity [17]: Active

Molecule: Cc1cc(O)cc(C)c1C[C@H](N)C(=O)N1CCC[C@H]1C(=O)N[C@@H](Cc1ccccc1)C(=O)N[C@@H](Cc1ccccc1)C(N)=O
- MPE [18]: <80%
- Activity [13]: inactive
- EC50 [9]: 0.1 to 0.86 nM

Molecule: Cc1cc(O)cc(C)c1C[C@H](N)C(=O)N1CCC[C@H]1C(=O)N[C@@H](Cc1c[nH]c2ccccc12)C(=O)N[C@@H](Cc1ccccc1)C(=O)N[C@@H](CCC(N)=O)C(=O)N[C@@H](Cc1ccccc1)C(=O)N[C@@H](CCC(N)=O)C(=O)N[C@@H](Cc1ccccc1)C(=O)N[C@@H](CCCCN)C(N)=O (H-[Dmt]PWFQFQFK-NH2)
- Ki [8]: 5 to 141 nM

Molecule: Cc1cc(O)cc(C)c1C[C@H](N)C(=O)N[C@H](CCCNC(=N)N)C(=O)N[C@@H](Cc1ccccc1)C(=O)O
- Activity [19]: Active
- Ki [8]: 0.52 nM
- EC50 [9]: 3.67 nM

Molecule: Cc1cc(O)cc(C)c1C[C@H](N)C(=O)N[C@H](CCCNC(=N)N)C(=O)N[C@H]1Cc2ccccc2CN(CCC(=O)N[C@@H](Cc2ccccc2)C(=O)N[C@@H](CCC(N)=O)C(=O)N[C@@H](Cc2ccccc2)C(=O)N[C@@H](CCC(N)=O)C(=O)N[C@@H](Cc2ccccc2)C(=O)N[C@@H](CCCCN)C(N)=O)C1=O (H-[Dmt][dR][X1]FQFQFK-NH2)
- Ki [8]: 5 to 141 nM

Molecule: Cc1cc(O)cc(C)c1C[C@H](N)C(=O)N1CCC[C@H]1C(=O)N[C@@H](Cc1c[nH]c2ccccc12)C(=O)N[C@@H](Cc1ccccc1)C(N)=O
- Activity [13]: inactive
- MPE [20]: <80%
- EC50 [9]: 0.1 to 0.86 nM

Molecule: Cc1cc(O)cc(C)c1C[C@H](N)C(=O)N[C@H](CCCCN)C(=O)N[C@@H](Cc1ccccc1)C(=O)N[C@@H](Cc1ccccc1)C(N)=O
- Activity [21]: Active
- Activity [12]: Active
- Activity [13]: inactive
- EC50 [9]: 0.1 to 0.86 nM

Molecule: Cc1cc(O)cc(C)c1C[C@H](N)C(=O)N1CCC[C@H]1C(=O)N[C@@H](Cc1ccccc1)C(=O)N[C@@H](Cc1ccccc1)C(=O)N[C@@H](CCC(=O)O)C(=O)N[C@@H](Cc1ccccc1)C(=O)N[C@@H](CCC(N)=O)C(=O)N[C@@H](Cc1ccccc1)C(=O)N[C@@H](CCCCN)C(N)=O
- Ki [8]: 5 to 141 nM

Molecule: Cc1cc(O)cc(C)c1C[C@H](N)C(=O)N[C@H](CCCNC(=N)N)C(=O)N[C@@H](Cc1ccccc1)C(=O)N[C@@H](Cc1ccccc1)C(=O)N[C@@H](CCC(N)=O)C(=O)N[C@@H](Cc1ccccc1)C(=O)N[C@@H](CCC(N)=O)C(=O)O
- Ki [8]: 6.16 nM
- Activity [22]: Active
- EC50 [9]: 47.5 nM

Molecule: Cc1cc(O)cc(C)c1C[C@H](N)C(=O)N1CCC[C@H]1C(=O)N[C@@H](Cc1ccccc1)C(=O)N[C@@H](Cc1ccccc1)C(=O)N[C@@H](CCC(N)=O)C(=O)N[C@@H](Cc1ccccc1)C(=O)N[C@@H](CCC(N)=O)C(=O)N[C@@H](Cc1ccccc1)C(=O)N[C@@H](CCCCN)C(N)=O (H-[Dmt]PFFQFQFK-NH2)
- Ki [8]: 5 to 141 nM
